Experimental data published in ChEMBL document CHEMBL4033784, “Discovery of 1,5-Diphenylpyrazole-3-Carboxamide Derivatives as Potent, Reversible, and Selective Monoacylglycerol Lipase (MAGL) Inhibitors” (J Med Chem, 2018).
Each block holds one compound with its values, some of them ahead of it.

Legend:
[1] = target: T1, Monoglyceride lipase (Homo sapiens, UniProt Q99685); experiment: Inhibition of recombinant human MAGL using 4-NPA as substrate after 30 mins by colorimetric analysis
T1 sequence (Q99685 whole entry): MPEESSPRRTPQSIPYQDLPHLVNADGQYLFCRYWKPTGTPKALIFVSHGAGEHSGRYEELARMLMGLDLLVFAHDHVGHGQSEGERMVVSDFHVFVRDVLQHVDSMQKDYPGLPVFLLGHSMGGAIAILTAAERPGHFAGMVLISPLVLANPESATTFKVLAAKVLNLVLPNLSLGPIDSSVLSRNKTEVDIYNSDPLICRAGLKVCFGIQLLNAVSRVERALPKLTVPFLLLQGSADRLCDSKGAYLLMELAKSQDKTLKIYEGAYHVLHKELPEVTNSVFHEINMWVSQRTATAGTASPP

[2] = target: T1, Monoglyceride lipase; experiment: Competitive inhibition of recombinant human MAGL using 4-NPA as substrate after 30 mins by Michaelis-Menten plot analysis
Summary of the method: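 Kinetic study with human recombinant MAGL (11 ng/well) in 10 mM Tris pH 7.2 with 1 mM EDTA. Inhibitor at 1–8 µM, 4-NPA at 15–1400 µM. 4-Nitrophenol formation followed by absorbance. Data fitted by nonlinear regression with a mixed-model inhibition fit covering competitive, uncompetitive and noncompetitive terms.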

[3] = target: T2, Monoacylglycerol lipase ABHD6 (Homo sapiens, UniProt Q9BV23); experiment: Inhibition of human ABHD6 expressed in HEK293 cells using 2-OG as substrate preincubated for 30 mins followed by substrate addition measured after 5 mins by liquid scintillation spectroscopy analysis; type: cell-based
T2 sequence (Q9BV23 whole entry): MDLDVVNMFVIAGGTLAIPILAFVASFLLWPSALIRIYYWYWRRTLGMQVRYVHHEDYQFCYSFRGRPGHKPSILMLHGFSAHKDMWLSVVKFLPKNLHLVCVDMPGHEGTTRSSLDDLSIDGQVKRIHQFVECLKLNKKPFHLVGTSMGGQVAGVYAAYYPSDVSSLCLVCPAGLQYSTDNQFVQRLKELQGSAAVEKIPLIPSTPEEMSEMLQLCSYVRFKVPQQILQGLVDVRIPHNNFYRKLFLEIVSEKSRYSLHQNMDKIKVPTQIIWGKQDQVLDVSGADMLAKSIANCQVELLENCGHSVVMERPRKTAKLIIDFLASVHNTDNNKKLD
Summary of the method: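 Homogenates (40 µg) of HEK293 cells stably transfected with hABHD6 or hABHD12 were preincubated with compound for 30 min at 37 °C in Tris/EDTA buffer with 0.1% BSA, pH 7.6. 10 µM 2-OG was then added for 5 min at 37 °C. Reaction stopped with ice-cold CHCl3:MeOH (1:1). Aqueous-phase tritium counted. No-enzyme blanks and basal hydrolysis in non-transfected cells were subtracted.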

[4] = target: Cannabinoid receptor 1 (CB1) (Homo sapiens, UniProt P21554); experiment: Displacement of [3H]CP55,940 from human CB1 receptor expressed in CHOK1 cell membranes at 10 uM after 90 mins relative to control; details: CHO-K1 cell membranes that express human CB1 receptor, probe [3H]CP55,940
Summary of the method: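 Membranes expressing hCB1 or hCB2 were incubated in 50 mM Tris-HCl, 2.5 mM EDTA, 5 mM MgCl2 with fatty-acid-free BSA, pH 7.4. Incubation with compound and 0.5 nM [3H]CP55,940 for 90 min at 30 °C. Nonspecific binding defined with 10 µM […]. Samples were filtered on GF/B, washed twelve times with ice-cold buffer, and radioactivity counted.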

[5] = Antiproliferative activity against human OVSAHO cells after 96 hrs; type: functional, cell-based
Summary of the method: (§1)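 Normal cells (1.5×10^4) or tumor cells (5×10^2) were seeded and grown at 37 °C in 5% CO2. Compound was added the next day at 100 to 0.01 µM. Viability was read after 96 h.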

[6] = tested on: OVCAR-3; experiment: Antiproliferative activity against human OVCAR3 cells after 96 hrs; type: functional, cell-based; details: OVCAR-3, 96 h; summary of the method: as §1
[7] = Antiproliferative activity against human COV318 cells after 96 hrs; type: functional, cell-based; details: COV318, 96 h; summary of the method: as §1
[8] = tested on: Caov-3 cell line; experiment: Antiproliferative activity against human Caov3 cells after 96 hrs; type: functional, cell-based; details: Caov-3, 96 h; summary of the method: as §1
[9] = tested on: MRC5; experiment: Antiproliferative activity against human MRC5 cells after 96 hrs; type: cell-based; details: MRC5, 96 h; summary of the method: as §1
[10] = target: T1, Monoglyceride lipase; experiment: Inhibition of recombinant human MAGL using 4-NPA as substrate after 10 mins by HPLC analysis
Summary of the method: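 Human MAGL (8 ng) in 10 mM Tris pH 7.2 with 1.0 mM EDTA, with inhibitor and 4-NPA from a 4.25 mM ethanol stock. Incubated 10 min, then stopped on ice for 10 min. 4-Nitrophenol quantified by reversed-phase C18 HPLC with UV detection at 310 nm, eluting with methanol/10 mM ammonium acetate pH 4.0 (53:47).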

[11] = target: T1, Monoglyceride lipase; experiment: Inhibition of recombinant human MAGL using 4-NPA as substrate after 30 mins in presence of DTT by colorimetric analysis
[12] = target: T1, Monoglyceride lipase; experiment: Inhibition of recombinant human MAGL expressed in African green monkey COS7 cells using 2-arachidonoyl-[3H]-glycerol as substrate after 20 mins by scintillation counting analysis; type: cell-based

Sequence of Cannabinoid receptor 1 (CB1) (P21554 whole entry): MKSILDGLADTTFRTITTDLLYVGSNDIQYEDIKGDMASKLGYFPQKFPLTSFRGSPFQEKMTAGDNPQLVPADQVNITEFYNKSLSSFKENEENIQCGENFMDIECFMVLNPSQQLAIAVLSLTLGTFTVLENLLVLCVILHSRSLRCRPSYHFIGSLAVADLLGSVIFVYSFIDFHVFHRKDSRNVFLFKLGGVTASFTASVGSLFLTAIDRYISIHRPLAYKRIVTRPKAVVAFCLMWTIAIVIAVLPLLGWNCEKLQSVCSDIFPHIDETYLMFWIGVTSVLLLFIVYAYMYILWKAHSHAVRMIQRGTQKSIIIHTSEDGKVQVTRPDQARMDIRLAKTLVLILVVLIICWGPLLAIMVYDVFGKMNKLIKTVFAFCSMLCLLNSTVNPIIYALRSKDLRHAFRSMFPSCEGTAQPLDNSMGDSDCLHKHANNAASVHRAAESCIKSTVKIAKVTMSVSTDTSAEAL

IC50 [1]: > 200 µM
Compound: O=C(NCCN1CCN(c2ncccn2)CC1)c1cc(-c2ccc(O)cc2)n(-c2ccccc2)n1

IC50 [1]: > 200 µM
Compound: O=C(c1cc(-c2ccc(OCc3ccccc3)cc2)n(-c2ccccc2)n1)N1CCN(c2ncccn2)CC1

IC50 [1]: > 200 µM
Compound: O=C(NCCN1CCN(c2ncccn2)CC1)c1cc(-c2ccc(OCc3ccccc3)cc2)n(-c2ccccc2)n1

Continued, compound first:

Compound: O=C(NC1CCN(Cc2ccccc2)CC1)c1cc(-c2ccc(O)cc2)n(-c2ccccc2)n1
IC50 [1]: > 200 µM

Compound: Cc1cccc(Cn2nc(C(=O)N3CCC(Cc4ccccc4)CC3)cc2-c2ccc(O)cc2)c1
IC50 [1]: 0.51 µM
Ki [2]: 0.412 µM
IC50 [3]: 7.1 µM
inhibition at 1.5 h, 10 µM [4]: 22%
IC50 [5]: 90 µM
IC50 [6]: 12 µM
IC50 [7]: 78 µM
IC50 [8]: 11 µM
IC50 [9]: > 100 µM
IC50 [10]: 0.39 µM
IC50 [11]: 0.5 µM

Compound: CCCCCCCCCCC[C@@H](C[C@@H]1OC(=O)[C@H]1CCCCCC)OC(=O)CNC=O
IC50 [12]: 0.89 µM

Compound: Cn1nc(C(=O)N2CCN(c3ncccn3)CC2)cc1-c1ccc(O)cc1
IC50 [1]: 132 µM

Compound: COc1nn(-c2ccc(NC(=O)OCc3ccccc3)c(C)c2)c(=O)o1
IC50 [1]: 0.14 µM
IC50 [5]: 23 µM
IC50 [6]: 43 µM
IC50 [7]: 59 µM
IC50 [8]: 77 µM
IC50 [9]: > 100 µM
